Key:
A10 [1] = assay: Percent decrease in fluorescence in a membrane potential assay using the A10 cell line derived from embryonic rat aorta at 1.0 uM; type: functional
Procedure, shortened: (§1)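 Postconfluent A10 cells (passage ≤20, grown in DMEM/15% FBS) equilibrated ≥15 min at 37 °C in 5 μM DiBAC₄(3) in EBSS with 20 mM HEPES, pH 7.3. Compound added from 1000X DMSO or water stocks. Fluorescence (ex 488, em 525 nm) imaged every 60 s at 37 °C from a field of about 50 cells and normalized between experiments.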

A10 [2] = assay: Percent decrease in fluorescence in a membrane potential assay using the A10 cell line derived from embryonic rat aorta at 0.1 uM; type: functional; procedure, shortened: as §1
A10 [3] = assay: Percent decrease in fluorescence in a membrane potential assay using the A10 cell line derived from embryonic rat aorta at 0.01 uM; type: functional; procedure, shortened: as §1
A10 [4] = assay: Percent decrease in fluorescence in a membrane potential assay using the A10 cell line derived from embryonic rat aorta at 0.001 uM; type: functional; procedure, shortened: as §1
A10 [5] = assay: Percent decrease in fluorescence in a membrane potential assay using the A10 cell line derived from embryonic rat aorta at 10.0 uM; type: functional; procedure, shortened: as §1
Rattus norvegicus [6] = assay: Change in heart rate in beats per minute in anesthetized female rats at a dose of 0.30 mg/kg and a cumulative dose of 0.44 mg/kg; type: functional
Procedure, shortened: (§2)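 Fasted female Sprague-Dawley rats, 200–250 g, anesthetized iv with α-chloralose 40 mg/kg, urethane 20 mg/kg and pentobarbital 20 mg/kg. Femoral vein cannulated for dosing; heart rate taken by tachograph triggered from the arterial pulse. Rectal temperature kept at 36–38 °C. Drug given iv in 20% DMA/saline as four rising bolus steps 20 min apart. ΔHR from pretreatment is the mean of 4–5 rats.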

Rattus norvegicus [7] = assay: Change in mean arterial pressure in anesthetized female rats at a dose of 0.10 mg/kg and a cumulative dose of 0.14 mg/kg; type: functional, Artery
Procedure, shortened: (§3)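 Fasted female Sprague-Dawley rats, 200–250 g, under iv α-chloralose/urethane/pentobarbital anesthesia. Mean arterial pressure recorded continuously through a femoral artery catheter, after 30 min postsurgical equilibration. Compound given iv in 20% DMA/saline as step doses (initial plus three higher) at 20-min intervals. ΔMAP from pretreatment averaged over 4–5 rats per group; vehicle controls pooled n = 6.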

Rattus norvegicus [8] = assay: Change in mean arterial pressure in anesthetized female rats at a dose of 0.03 mg/kg and a cumulative dose of 0.04 mg/kg; type: functional, Artery; procedure, shortened: as §3
Rattus norvegicus [9] = assay: Change in heart rate in beats per minute in anesthetized female rats at a dose of 0.01 mg/kg and a cumulative dose of 0.01 mg/kg; type: functional; procedure, shortened: as §2
Rattus norvegicus [10] = assay: Change in mean arterial pressure in anesthetized female rats at a dose of 0.01 mg/kg and a cumulative dose of 0.01 mg/kg; type: functional, Artery; procedure, shortened: as §3
Rattus norvegicus [11] = assay: Change in heart rate in beats per minute in anesthetized female rats at a dose of 0.03 mg/kg and a cumulative dose of 0.04 mg/kg; type: functional; procedure, shortened: as §2
Rattus norvegicus [12] = assay: Change in mean arterial pressure in anesthetized female rats at a dose of 0.30 mg/kg and a cumulative dose of 0.44 mg/kg; type: functional, Artery; procedure, shortened: as §3
Rattus norvegicus [13] = assay: Change in heart rate in beats per minute in anesthetized female rats at a dose of 0.10 mg/kg and a cumulative dose of 0.14 mg/kg; type: functional; procedure, shortened: as §2
Rattus norvegicus [14] = assay: Change in mean arterial pressure in anesthetized female rats at a dose of 0.030 mg/kg and a cumulative dose of 0.044 mg/kg; type: functional, Artery; procedure, shortened: as §3
Rattus norvegicus [15] = assay: Change in mean arterial pressure in anesthetized female rats at a dose of 0.001 mg/kg and a cumulative dose of 0.001 mg/kg; type: functional, Artery; procedure, shortened: as §3
Rattus norvegicus [16] = assay: Change in heart rate in beats per minute in anesthetized female rats at a dose of 0.010 mg/kg and a cumulative dose of 0.014 mg/kg; type: functional; procedure, shortened: as §2
Rattus norvegicus [17] = assay: Change in mean arterial pressure in anesthetized female rats at a dose of 0.003 mg/kg and a cumulative dose of 0.004 mg/kg; type: functional, Artery; procedure, shortened: as §3
Rattus norvegicus [18] = assay: Change in heart rate in beats per minute in anesthetized female rats at a dose of 0.030 mg/kg and a cumulative dose of 0.044 mg/kg; type: functional; procedure, shortened: as §2
Rattus norvegicus [19] = assay: Change in mean arterial pressure in anesthetized female rats at a dose of 0.010 mg/kg and a cumulative dose of 0.014 mg/kg; type: functional, Artery; procedure, shortened: as §3
Rattus norvegicus [20] = assay: Change in heart rate in beats per minute in anesthetized female rats at a dose of 0.003 mg/kg and a cumulative dose of 0.004 mg/kg; type: functional; procedure, shortened: as §2
Rattus norvegicus [21] = assay: Change in heart rate in beats per minute in anesthetized female rats at a dose of 0.001 mg/kg and a cumulative dose of 0.001 mg/kg; type: functional; procedure, shortened: as §2

CC(C)NC1=NC(=O)C2(CC(C)(C)Oc3ccc(Br)cc32)N1 (stereo unspecified)
Decrease (A10 [1]): 22% | Decrease (A10 [2]): 5%

CNC1=NC(=O)C2(CC(C)(C)Oc3ccc([N+](=O)[O-])cc32)N1 (stereo unspecified)
Decrease (A10 [3]): 15% | Decrease (A10 [4]): <5% | Decrease (A10 [2]): 38%

CC(C)(C)CNC1=NC(=O)C2(CC(C)(C)Oc3ccccc32)N1 (stereo unspecified)
Decrease (A10 [5]): 7%

CNC1=NC(=O)C2(CC(C)(C)Oc3ccc(F)cc32)N1 (stereo unspecified)
Decrease (A10 [5]): 14% | Decrease (A10 [1]): 11%

CCOC1=NC(=O)C2(CC(C)(C)Oc3ccc(Br)cc32)N1 (stereo unspecified)
Decrease (A10 [1]): 20% | Decrease (A10 [2]): 5%

CCNC1=NC(=O)C2(CC(C)(C)Oc3ccc([N+](=O)[O-])cc32)N1 (stereo unspecified)
Decrease (A10 [3]): 13% | Decrease (A10 [4]): 9% | Decrease (A10 [2]): 28%

CSC1=NC(=O)C2(CC(C)(C)Oc3ccc(F)cc32)N1 (stereo unspecified)
Decrease (A10 [5]): 27% | Decrease (A10 [1]): 9%

CCCSC1=NC(=O)C2(CC(C)(C)Oc3ccc(C#N)cc32)N1 (stereo unspecified)
Decrease (A10 [1]): 17% | Decrease (A10 [2]): <5%

CCNC1=NC(=O)C2(CC(C)(C)Oc3ccc(C#N)cc32)N1 (stereo unspecified)
Decrease (A10 [1]): 25% | Decrease (A10 [2]): 8%

CC(C)NC1=NC(=O)C2(CC(C)(C)Oc3ccc(C#N)cc32)N1 (stereo unspecified)
Decrease (A10 [1]): 10% | Decrease (A10 [2]): <5%

CCNC1=NC(=O)C2(CC(C)(C)Oc3ccc(F)cc32)N1 (stereo unspecified)
Delta HR (Rattus norvegicus [6]): 45.6 beats min-1 | Delta MAP (Rattus norvegicus [7]): -28 mmHg | Delta MAP (Rattus norvegicus [8]): -10.7 mmHg | Delta HR (Rattus norvegicus [9]): -0.4 beats min-1 | Delta MAP (Rattus norvegicus [10]): -7.1 mmHg | Decrease (A10 [1]): 24% | Decrease (A10 [2]): 19% | Delta HR (Rattus norvegicus [11]): 1.7 beats min-1 | Delta MAP (Rattus norvegicus [12]): -44.6 mmHg | Delta HR (Rattus norvegicus [13]): 38 beats min-1

CCSC1=NC(=O)C2(CC(C)(C)Oc3ccc(Br)cc32)N1 (stereo unspecified)
Delta HR (Rattus norvegicus [6]): 17.5 beats min-1 | Delta MAP (Rattus norvegicus [7]): -21.5 mmHg | Delta MAP (Rattus norvegicus [8]): -16.3 mmHg | Decrease (A10 [3]): 11% | Delta HR (Rattus norvegicus [9]): 15.5 beats min-1 | Delta MAP (Rattus norvegicus [10]): -2.5 mmHg | Decrease (A10 [4]): 7% | Decrease (A10 [2]): 18% | Delta HR (Rattus norvegicus [11]): 29 beats min-1 | Delta MAP (Rattus norvegicus [12]): -25 mmHg | Delta HR (Rattus norvegicus [13]): 16.5 beats min-1

CCOC1=NC(=O)C2(CC(C)(C)Oc3ccccc32)N1 (stereo unspecified)
Decrease (A10 [5]): <5%

CSC1=NC(=O)C2(CC(C)(C)Oc3ccc(C#N)cc32)N1 (stereo unspecified)
Decrease (A10 [5]): 25% | Decrease (A10 [1]): 5%

CSC1=NC(=O)C2(CC(C)(C)Oc3ccc([N+](=O)[O-])cc32)N1 (stereo unspecified)
Decrease (A10 [3]): 8% | Decrease (A10 [1]): 16% | Decrease (A10 [2]): 11%

CCNC1=NC(=O)C2(CC(C)(C)Oc3ccc(Br)cc32)N1 (stereo unspecified)
Decrease (A10 [1]): 19% | Decrease (A10 [2]): 26%

CNC1=NC(=O)C2(CC(C)(C)Oc3ccc(Br)cc32)N1 (stereo unspecified)
Decrease (A10 [1]): 17% | Decrease (A10 [2]): 22%

CCCNC1=NC(=O)C2(CC(C)(C)Oc3ccccc32)N1 (stereo unspecified)
Decrease (A10 [1]): 7%

CCCNC1=NC(=O)C2(CC(C)(C)Oc3ccc(C#N)cc32)N1 (stereo unspecified)
Delta HR (Rattus norvegicus [6]): 39.2 beats min-1 | Delta MAP (Rattus norvegicus [7]): -66.2 mmHg | Delta MAP (Rattus norvegicus [8]): -50.8 mmHg | Decrease (A10 [3]): <5% | Delta HR (Rattus norvegicus [9]): 13.8 beats min-1 | Delta MAP (Rattus norvegicus [10]): -23.6 mmHg | Decrease (A10 [1]): 27% | Decrease (A10 [2]): 21% | Delta HR (Rattus norvegicus [11]): 19.2 beats min-1 | Delta MAP (Rattus norvegicus [12]): -70 mmHg | Delta HR (Rattus norvegicus [13]): 29.8 beats min-1

CCCNC1=NC(=O)C2(CC(C)(C)Oc3ccc(Br)cc32)N1 (stereo unspecified)
Delta HR (Rattus norvegicus [6]): 92.8 beats min-1 | Delta MAP (Rattus norvegicus [7]): -70.1 mmHg | Delta MAP (Rattus norvegicus [8]): -56.7 mmHg | Decrease (A10 [3]): 12% | Delta HR (Rattus norvegicus [9]): 44.9 beats min-1 | Delta MAP (Rattus norvegicus [10]): -25.6 mmHg | Decrease (A10 [2]): 28% | Delta HR (Rattus norvegicus [11]): 25.6 beats min-1 | Delta MAP (Rattus norvegicus [12]): -70.6 mmHg | Delta HR (Rattus norvegicus [13]): 46.3 beats min-1

CSC1=NC(=O)C2(CC(C)(C)Oc3ccc(Br)cc32)N1 (stereo unspecified)
Decrease (A10 [1]): 27% | Decrease (A10 [2]): 6%

CCCNC1=NC(=O)C2(CC(C)(C)Oc3ccc([N+](=O)[O-])cc32)N1 (stereo unspecified)
Delta MAP (Rattus norvegicus [14]): -72 mmHg | Delta MAP (Rattus norvegicus [15]): -19.8 mmHg | Delta HR (Rattus norvegicus [16]): 3.8 beats min-1 | Delta MAP (Rattus norvegicus [17]): -51.3 mmHg | Decrease (A10 [3]): 19% | Delta HR (Rattus norvegicus [18]): 31.8 beats min-1 | Delta MAP (Rattus norvegicus [19]): -66 mmHg | Delta HR (Rattus norvegicus [20]): 3.3 beats min-1 | Decrease (A10 [4]): 8% | Decrease (A10 [2]): 28% | Delta HR (Rattus norvegicus [21]): 6.8 beats min-1

CNC1=NC(=O)C2(CC(C)(C)Oc3ccc(C#N)cc32)N1 (stereo unspecified)
Decrease (A10 [1]): 19% | Decrease (A10 [2]): <5%

CCCNC1=NC(=O)C2(CC(C)(C)Oc3ccc(F)cc32)N1 (stereo unspecified)
Decrease (A10 [1]): 17% | Decrease (A10 [2]): 10%

CCCSC1=NC(=O)C2(CC(C)(C)Oc3ccc(Br)cc32)N1 (stereo unspecified)
Decrease (A10 [1]): 15% | Decrease (A10 [2]): 6%

CCOC1=NC(=O)C2(CC(C)(C)Oc3ccc(F)cc32)N1 (stereo unspecified)
Decrease (A10 [5]): 13% | Decrease (A10 [1]): <5%

CCSC1=NC(=O)C2(CC(C)(C)Oc3ccc(C#N)cc32)N1 (stereo unspecified)
Decrease (A10 [5]): 24% | Decrease (A10 [1]): 6%

CSC1=NC(=O)C2(CC(C)(C)Oc3ccccc32)N1 (stereo unspecified)
Decrease (A10 [5]): <5%

CC(C)NC1=NC(=O)C2(CC(C)(C)Oc3ccc(F)cc32)N1 (stereo unspecified)
Decrease (A10 [5]): 22% | Decrease (A10 [1]): 5%

CC(C)NC1=NC(=O)C2(CC(C)(C)Oc3ccccc32)N1 (stereo unspecified)
Decrease (A10 [5]): 13%

CC1(C)Oc2ccc(C#N)cc2C(N2CCCC2=O)C1O (stereo unspecified) [CROMAKALIM]
Delta HR (Rattus norvegicus [6]): 63 beats min-1 | Delta MAP (Rattus norvegicus [7]): -36.1 mmHg | Delta MAP (Rattus norvegicus [8]): -22.6 mmHg | Delta HR (Rattus norvegicus [9]): 33.8 beats min-1 | Delta MAP (Rattus norvegicus [10]): -14.7 mmHg | Decrease (A10 [1]): 22% | Decrease (A10 [2]): <5% | Delta HR (Rattus norvegicus [11]): 53.4 beats min-1 | Delta MAP (Rattus norvegicus [12]): -52.7 mmHg | Delta HR (Rattus norvegicus [13]): 65.6 beats min-1
